Assay results as given in ChEMBL document CHEMBL4118213, “Drug efficacy of novel 3-O-methoxy-4-halo disubstituted 5,7-dimethoxy chromans; evaluated via DNA gyrase inhibition, bacterial cell wall lesion and antibacterial prospective” (Bioorg Med Chem, 2018).
pIC50: −log10 of the molar value. ≈ marks a conversion by molar mass, not a printed value. Calls of active or inactive are those of the source. The rule behind the calls is not given here.

What was measured:
DNA gyrase = DNA gyrase (Staphylococcus aureus, UniProt P0A0K8+P20831); experiment: Inhibition of Staphylococcus aureus DNA gyrase assessed as reduction in relaxation of pBR322 DNA by […] analysis; type: protein-complex assay
Summary of the method: (§1)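 pBR322 DNA incubated with S. aureus DNA gyrase with or without compound (1.5 µg) and novobiocin as positive control. Products resolved by gel electrophoresis. IC50 from the dose–response curve; mean of duplicate or triplicate measurements.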

[1] = molecular target: DNA gyrase (Staphylococcus aureus) (UniProt P0A0K8+P20831); experiment: Inhibition of Staphylococcus aureus DNA gyrase assessed as reduction in relaxation of pBR322 DNA at 1.5 ug by […] analysis relative to control; type: protein-complex assay; summary of the method: as §1
Klebsiella pneumoniae = experiment: Antibacterial activity against Klebsiella pneumoniae MTCC 530; type: functional
Summary of the method: (§2)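 MIC determined against six bacterial strains over a range of concentrations, with 1% DMSO as the untreated control and novobiocin as the standard. Values are averages of n = 5.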

Escherichia coli = experiment: Antibacterial activity against Escherichia coli MTCC 443; type: functional; summary of the method: as §2
Pseudomonas aeruginosa = experiment: Antibacterial activity against Pseudomonas aeruginosa MTCC 424; type: functional; summary of the method: as §2
Staphylococcus aureus = experiment: Antibacterial activity against Staphylococcus aureus MTCC 96; type: functional; summary of the method: as §2
[2] = test system: Corynebacterium diphtheriae; experiment: Antibacterial activity against Corynebacterium diphtheriae MTCC 116; type: functional; summary of the method: as §2
Streptococcus pyogenes = experiment: Antibacterial activity against Streptococcus pyogenes MTCC 442; type: functional; summary of the method: as §2
[3] = test system: Corynebacterium diphtheriae; experiment: Antibacterial activity against Corynebacterium diphtheriae MTCC 116 assessed as cell wall degradation by measuring dead cells measured every 30 mins up to 180 mins by microscopic method; type: functional, organism-based
Summary of the method: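 C. diphtheriae was grown overnight in Loeffler medium and examined after treatment. Dead cells/cell debris were estimated every 30 min until whole-culture death. Total and dead cell stains were applied for 1 h in the dark at room temperature, then fluorescence was read at Ex 490/Em 525 and Ex 536/Em 617 nm, in triplicate.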

Erythrocyte [4] = experiment: Hemolytic activity in human RBC assessed as mean absorbance (reference value: 0.1868 +/- 0.033); type: ADME, cell-based
Summary of the method: (§3)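 Human red blood cell membrane stabilization tested at various concentrations (n = 4) in 96-well format, with distilled water taken as 100% hemolysis. Absorbance read-out; IC50 taken from the percentage inhibition versus concentration curve.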

Erythrocyte [5] = experiment: Hemolytic activity in human RBC assessed as membrane mortification by measuring […] stabilization by absorbance method relative to control; type: ADME, cell-based; design: concentration or dose not given beside the values; summary of the method: as §3
Erythrocyte [6] = experiment: Hemolytic activity in human RBC assessed as membrane mortification by absorbance method; type: ADME, cell-based; summary of the method: as §3
MCF10 = experiment: Cytotoxicity against human MCF10 cells after 8 hrs by MTT assay; type: cell-based; settings: mcf10, 8 h
Summary of the method: (§4)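 MTT assay on MCF-7 and MCF-10 cells (n = 4), with DMSO as control and doxorubicin as standard. Viability was read at several times after treatment and calculated as mean OD/control OD × 100%.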

MCF7 = experiment: Cytotoxicity against human MCF7 cells after 8 hrs by MTT assay; type: cell-based; settings: for Activity: human, mcf7, 8 h; summary of the method: as §4
[7] = Cytotoxicity against human MCF7 cells assessed as cell viability after 4 hrs by MTT assay relative to control; type: cell-based; design: concentration or dose not given beside the values; settings: read-out: Activity; summary of the method: as §4
[8] = Cytotoxicity against human MCF7 cells assessed as cell viability after 6 hrs by MTT assay relative to control; type: cell-based; design: concentration or dose not given beside the values; settings: read-out: Activity; summary of the method: as §4

| SMILES | pIC50 (DNA gyrase) | inhibition [1] [%] | MIC (Klebsiella pneumoniae) [µg/mL] | MIC (Escherichia coli) [µg/mL] | MIC (Pseudomonas aeruginosa) [µg/mL] | MIC (Staphylococcus aureus) [µg/mL] | MIC [2] [µg/mL] | MIC (Streptococcus pyogenes) [µg/mL] | Activity [3] | Activity (Erythrocyte [4]) | Activity (Erythrocyte [5]) [%] | IC50 (Erythrocyte [6]) [µg/mL] | Activity (MCF10) | Activity (MCF7) | viability at 4 h [7] [%] | viability at 6 h [8] [%] | pIC50 (MCF7; Homo sapiens, MCF7, 8 h) |
| --- | --- | --- | --- | --- | --- | --- | --- | --- | --- | --- | --- | --- | --- | --- | --- | --- | --- |
| COc1cc(OC)c2c(c1C(C)=O)OC(C)(C)C(OC)C2Cl (configuration not stated) | 7.62 to 8.73 | 78 to 94 | 0.96 (≈ 2.92 µM) | 1 (≈ 3.04 µM) | 1.02 (≈ 3.1 µM) | 0.18 (≈ 0.547 µM) | 0.21 (≈ 0.639 µM) | 1.07 (≈ 3.25 µM) | Active | 0.3659 | 86.37 | 0.222 (≈ 0.676 µM) | – | – | – | – | – |
| COc1cc(OC)c2c(c1C(C)=O)OC(C)(C)C(O)C2Br (configuration not stated) | 7.62 to 8.73 | 78 to 94 | – | – | – | – | – | – | – | – | – | – | – | – | – | – | – |
| CO[C@@H]1[C@@H](OC(=O)c2ccc(C)[nH]2)[C@@H](O)[C@H](Oc2ccc3c(O)c(NC(=O)c4ccc(O)c(CC=C(C)C)c4)c(=O)oc3c2Cl)OC1(C)C | – | 86 | – | – | – | – | – | – | – | – | – | – | – | – | – | – | – |
| COc1c(Br)c(OC)c(C(C)=O)c2c1C=CC(C)(C)O2 | 7.62 to 8.73 | 78 to 94 | 1.99 (≈ 5.83 µM) | 2.13 (≈ 6.24 µM) | 3.12 (≈ 9.14 µM) | 0.99 (≈ 2.9 µM) | 1.08 (≈ 3.17 µM) | 2.04 (≈ 5.98 µM) | Active | 0.3634 | 86.16 | 0.124 (≈ 0.364 µM) | – | – | – | – | – |
| CO[C@@H]1[C@@H](OC(N)=O)[C@@H](O)[C@H](Oc2ccc3c(O)c(NC(=O)c4ccc(O)c(CC=C(C)C)c4)c(=O)oc3c2C)OC1(C)C [NOVOBIOCIN] | – | – | 0.5 to 0.75 (≈ 0.816 to 1.22 µM) | 4.94 to 5 (≈ 8.06 to 8.16 µM) | 1.75 to 100 (≈ 2.86 to 163 µM) | 0.78 to 0.92 (≈ 1.27 to 1.5 µM) | 1.32 (≈ 2.15 µM) | 3.24 (≈ 5.29 µM) | – | – | – | – | – | – | – | – | – |
| COc1cc2c(c(O)c1C(C)=O)C(=O)CC(C)(C)O2 | 7.62 to 8.73 | 78 to 94 | 2.24 (≈ 8.48 µM) | 0.99 (≈ 3.75 µM) | 1.67 (≈ 6.32 µM) | 1 (≈ 3.78 µM) | 1.02 (≈ 3.86 µM) | 3.12 (≈ 11.8 µM) | Active | 0.3841 | 80.65 | 1.24 (≈ 4.69 µM) | – | – | – | – | – |
| COc1cc2c(c(OC)c1C(C)=O)[C@H](O)[C@H](O)C(C)(C)O2 | 7.62 to 8.73 | 78 to 94 | 3.88 (≈ 13.1 µM) | 4.1 (≈ 13.8 µM) | 3.01 (≈ 10.2 µM) | 1.54 (≈ 5.2 µM) | 1.28 (≈ 4.32 µM) | 5.02 (≈ 16.9 µM) | Active | 0.3611 | 80.88 | 1 (≈ 3.38 µM) | – | – | – | – | – |
| COc1cc(OC)c2c(c1C(C)=O)OC(C)(C)[C@H](O)[C@@H]2O | 8.00 | 78 to 94 | 2.18 (≈ 7.36 µM) | 2.24 (≈ 7.56 µM) | 4.52 (≈ 15.3 µM) | 0.92 (≈ 3.1 µM) | 0.99 (≈ 3.34 µM) | 2.85 (≈ 9.62 µM) | Active | 0.3888 | 85.31 | 0.88 (≈ 2.97 µM) | Non-Toxic | Dose-dependent effect | 20 | 16 | – |
| COc1ccc2c(c1)c(CC(=O)O)c(C)n2C(=O)c1ccc(Cl)cc1 [INDOMETHACIN] | – | – | – | – | – | – | – | – | – | 0.3834 | 85.64 | 0.086 (≈ 0.24 µM) | – | – | – | – | – |
| COc1cc(OC)c2c(c1C(C)=O)OC(C)(C)[C@@H](O)[C@H]2O | 7.62 to 8.73 | 78 to 94 | 0.92 (≈ 3.1 µM) | 0.84 (≈ 2.83 µM) | 1.01 (≈ 3.41 µM) | 0.64 (≈ 2.16 µM) | 0.9 (≈ 3.04 µM) | 1.02 (≈ 3.44 µM) | Active | 0.4046 | 88.52 | 0.0094 (≈ 0.0317 µM) | – | – | – | – | – |

Continued, in another order:

| pIC50 (DNA gyrase) | inhibition [1] [%] | MIC (Klebsiella pneumoniae) [µg/mL] | MIC (Escherichia coli) [µg/mL] | MIC (Pseudomonas aeruginosa) [µg/mL] | MIC (Staphylococcus aureus) [µg/mL] | MIC [2] [µg/mL] | MIC (Streptococcus pyogenes) [µg/mL] | SMILES | Activity [3] | Activity (Erythrocyte [4]) | Activity (Erythrocyte [5]) [%] | IC50 (Erythrocyte [6]) [µg/mL] | Activity (MCF10) | Activity (MCF7) | viability at 4 h [7] [%] | viability at 6 h [8] [%] | pIC50 (MCF7; Homo sapiens, MCF7, 8 h) |
| --- | --- | --- | --- | --- | --- | --- | --- | --- | --- | --- | --- | --- | --- | --- | --- | --- | --- |
| 8.02 | 78 to 94 | 0.76 (≈ 2.43 µM) | 0.92 (≈ 2.95 µM) | 0.94 (≈ 3.01 µM) | 0.16 (≈ 0.512 µM) | 0.92 (≈ 2.95 µM) | 0.94 (≈ 3.01 µM) | COc1cc(OC)c2c(c1C(C)=O)OC(C)(C)C(OC)C2F (configuration not stated) | Active | 0.3947 | 85.15 | 0.0922 (≈ 0.295 µM) | Non-Toxic | Dose-dependent effect | 20 | 16 | – |
| 8.12 | 78 to 94 | 0.9 (≈ 3.62 µM) | 0.88 (≈ 3.54 µM) | 1.02 (≈ 4.11 µM) | 0.1 (≈ 0.403 µM) | 0.82 (≈ 3.3 µM) | 1 (≈ 4.03 µM) | COc1cc(O)c2c(c1C(C)=O)OC(C)(C)C=C2 | Active | 0.4624 | 90.45 | 0.0182 (≈ 0.0733 µM) | Non-Toxic | Dose-dependent effect | 20 | 16 | – |
| 8.60 | 94 | 0.64 (≈ 1.68 µM) | 0.64 (≈ 1.68 µM) | 0.84 (≈ 2.21 µM) | 0.02 (≈ 0.0526 µM) | 0.04 (≈ 0.105 µM) | 0.83 (≈ 2.18 µM) | COc1cc(OS(=O)(=O)C(F)(F)F)c2c(c1C(C)=O)OC(C)(C)C=C2 | Active | 0.4852 | 98.84 | 0.0012 (≈ 0.00316 µM) | Non-Toxic | – | 20 | 16 | 8.00 |
| 8.46 | 90 | 0.72 (≈ 2.29 µM) | 0.68 (≈ 2.16 µM) | 0.87 (≈ 2.76 µM) | 0.08 (≈ 0.254 µM) | 0.68 (≈ 2.16 µM) | 0.87 (≈ 2.76 µM) | COc1cc(O)c2c(c1C(C)=O)OC(C)(C)C(OC)C2Cl (configuration not stated) | Active | 0.4242 | 93.25 | 0.0102 (≈ 0.0324 µM) | Non-Toxic | Dose-dependent effect | 20 | 16 | – |
